The record followed here is PubChem BioAssay.

The nature of experiment [1]: inhibitors of TNFa-induced NFkB p65 translocation, primary screen, imaging, HUVEC, MLSMR starter and 10KST1 sets (AID 438;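 active = inhibition above 20% together with a positive visual image hit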;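 also: compound added about 3h40 before a 20 min TNFalpha stimulation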;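 as to inhibition: signal is the nuclear over cytoplasmic p65 intensity ratio per well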). Particulars: HUVEC TNFa-induced p65 nuclear translocation; cell count: measured here: nuclei count (cytotoxicity indicator), at 2.08 µM; inhibition: at 2 µM, stronger effect = higher value, 0% TNFa-plus-vehicle, 100% no-TNFa wells.
Experiment [2] in a line: inhibitors of E-selectin induction by TNFa, primary screen, imaging, HUVEC, immunofluorescence, MLSMR starter and 10KST1 sets (AID 487;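 active = visually confirmed hit in the image check and inhibition above 20%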;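 as to inhibition: signal is fraction of cell area covered by stained E-selectin grains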;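 as to nuclei count: 100% = median nuclei count of all wells on the same plate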). Conditions: HUVEC TNFalpha-induced E-selectin immunofluorescence imaging, at 2 µM; inhibition: stronger effect = higher value; nuclei count: measured here: cell number, toxicity.
The nature of experiment [3]: DUSP6 inhibitors restoring Erk phosphorylation by chemical complementation, primary imaging in DUSP6-transfected HeLa (AID 609;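 active = compounds giving at least 50% inhibition in the cell-based MKP-3 phosphatase rescue imaging test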;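 as to inhibition: phospho-Erk level distribution per well compared with pooled transfected vehicle control wells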). Conditions: HeLa MKP-3 transfected, phospho-Erk imaging KS statistic, at 10 µM, cells stimulated with TPA for 15 min.
The target in experiment [4] is Dual specificity protein phosphatase 6 (Homo sapiens) (UniProt Q16828). The description is as above. Conditions: HeLa MKP-3 transfected, phospho-Erk imaging KS statistic; at 10 µM; stronger effect = higher value; cells stimulated with TPA for 15 min.
Chain of Dual specificity protein phosphatase 6 (Homo sapiens) (Q16828 whole entry, looked up): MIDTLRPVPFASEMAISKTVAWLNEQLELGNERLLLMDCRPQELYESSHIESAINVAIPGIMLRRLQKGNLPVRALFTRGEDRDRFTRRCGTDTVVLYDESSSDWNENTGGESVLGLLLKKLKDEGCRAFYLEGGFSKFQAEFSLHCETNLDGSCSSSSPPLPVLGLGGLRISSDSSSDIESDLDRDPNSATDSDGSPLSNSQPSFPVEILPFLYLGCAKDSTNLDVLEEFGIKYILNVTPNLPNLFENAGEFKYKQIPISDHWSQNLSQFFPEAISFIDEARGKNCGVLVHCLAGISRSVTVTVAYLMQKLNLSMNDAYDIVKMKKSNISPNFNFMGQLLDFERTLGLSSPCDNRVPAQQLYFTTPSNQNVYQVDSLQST
The target in experiment [5] is Voltage-gated potassium channel subunit beta-2 (Rattus norvegicus) (UniProt P62483). The experiment is described as follows: KvBeta enzyme negative modulators, primary screen, biochemical, NADPH fluorescence (AID 622;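 active = fluorescence slope higher than the sample average by over 3 SD, cut at about -0.22 in these data, passing the limit was not always enough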;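 also: slope of raw intensity against log time taken from 70 to 1610 s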). Conditions: recombinant KvBeta, 4-cyanobenzaldehyde reduction, at 10 µM, stronger effect = higher value.
Chain of Voltage-gated potassium channel subunit beta-2 (Rattus norvegicus) (P62483 whole entry, looked up): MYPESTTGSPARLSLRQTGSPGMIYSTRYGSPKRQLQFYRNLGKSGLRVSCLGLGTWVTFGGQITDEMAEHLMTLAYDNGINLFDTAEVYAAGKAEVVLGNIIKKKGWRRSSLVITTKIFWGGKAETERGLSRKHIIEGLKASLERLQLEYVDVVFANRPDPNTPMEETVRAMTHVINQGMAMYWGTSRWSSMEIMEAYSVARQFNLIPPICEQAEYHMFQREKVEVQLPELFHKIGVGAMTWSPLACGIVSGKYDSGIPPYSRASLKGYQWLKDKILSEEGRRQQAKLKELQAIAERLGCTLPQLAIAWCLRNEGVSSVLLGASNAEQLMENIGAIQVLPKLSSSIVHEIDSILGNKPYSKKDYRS
The target is the same in experiment [6]. The experiment is described as follows: KvBeta positive modulators, primary screen, biochemical, NADPH fluorescence (AID 623).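 Also: fluorescence intensity change per second fitted from 20 to 320 s.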 Particulars: Recombinant KvBeta, NADPH fluorescence decrease slope, 10 min; at 10 µM; stronger effect = lower value.
The target of experiment [7] is Alpha-2C adrenergic receptor (Homo sapiens) (UniProt P18825). The experiment is described as follows: modulators of alpha2C/GIRK thallium flux, primary screen, cell-based, HEK293 alpha2C/GIRK1/2 (AID 624;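 active = fluorescence slope after compound addition differing from the mean of all screened samples at 99.7% confidence, in either direction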;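 also: slope of fluorescence ratio to pre-addition baseline per second over 15 to 24 s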). Conditions: thallium flux BTC fluorescence, at 10 µM, actives lie on both sides.
Chain of Alpha-2C adrenergic receptor (Homo sapiens) (P18825 whole entry, looked up): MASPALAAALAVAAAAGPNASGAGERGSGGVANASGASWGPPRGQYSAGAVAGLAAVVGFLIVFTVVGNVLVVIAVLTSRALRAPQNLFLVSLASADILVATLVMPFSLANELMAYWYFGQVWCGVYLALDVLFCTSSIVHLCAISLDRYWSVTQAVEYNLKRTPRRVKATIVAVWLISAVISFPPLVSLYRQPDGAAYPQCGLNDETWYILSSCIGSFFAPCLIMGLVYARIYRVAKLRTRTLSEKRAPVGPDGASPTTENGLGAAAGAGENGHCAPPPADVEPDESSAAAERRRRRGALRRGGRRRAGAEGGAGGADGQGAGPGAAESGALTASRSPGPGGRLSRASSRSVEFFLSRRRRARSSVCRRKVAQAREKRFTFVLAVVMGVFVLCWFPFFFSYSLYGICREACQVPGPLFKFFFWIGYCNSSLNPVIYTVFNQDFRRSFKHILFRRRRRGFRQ
A short description of experiment [8]: inhibitors of larval lipid processing in zebrafish, primary screen, whole organism, PED6 fluorescence, gall bladder and intestine (AID 686;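 active = a full or partial loss of lipid-probe fluorescence in the fish gall bladder, intestine or both, judged by eye; inactive = no fluorescence loss, or compound toxic to the fish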;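 also: larvae 5 to 7 days old with five fish per well; signal comes from phospholipase A2 cleavage of quenched PED6 carried via bile; overnight exposure to compound and PED6 before scoring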). Particulars: Zebrafish larvae PED6 lipid processing, fluorescence scoring; screened at 20 µM (by protocol). A digest of the protocol:
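Test system – live zebrafish larvae aged 5-7 days, whole organism · Buffer or medium – E3 fish medium · Reagent – quenched phospholipase substrate PED6, 100 nM final, ingested by larvae · Doses – 20 µM single dose · Incubation – overnight compound and PED6 incubation · Technique – visual fluorescence microscopy scoring of gall bladder, gut · Read-out basis – visual per-well fluorescence inhibition score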

Experiment [9] can be described thus: inhibitors of Chlamydomonas gravitaxis, primary screen, whole organism, Chlamydomonas reinhardtii, WT vs cilia-less mutant, absorbance, 96-well (AID 463189;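 active = inhibition at or above 50% relative to wild type and mutant plate controls; inactive = inhibition below 50%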;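 also: 0% = wild type cc124 cells in DMSO and 100% = ciliumless bld1 mutant cells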). Particulars: OD600 absorbance, 2 days, at 10 µM, stronger effect = higher value.
Where [10] appears, read: measured here: cell density z-score.
Where [11] appears, read: measured here: nuclear c-Myc green intensity z-score.
[12] abbreviates: measured here: nuclear pErk red intensity z-score, stronger effect = higher value.

Each structure is given as a SMILES string. Calls of active or inactive are those of the source.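 The calls were made as follows, unless noted: active = NADPH fluorescence slope more negative than the mean of all samples by about 3 SD, 99.7% confidence; inactive = the rest.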

Take `Nc1c(C(=O)NCC2CCCO2)c2nc3ccccc3nc2n1/N=C/c1ccncc1` (centres undefined): in experiment [1], the cell count amounted to 470. Further, the inhibition was -2.9% (inactive) in [1], -109% (inactive) in experiment [2], 22.8% (inactive) in experiment [4] and -25.5% (inactive) in [9]. The molecule also displayed a nuclei count in experiment [2] of 110%. Further, the z-score in [3] (setting [10]) was 1.93; in experiment [3] (setting [11]) it was -0.485; in [3] (setting [12]), 0.517. Further, the fluorescence slope in experiment [5] is -0.507 (inactive). The NADPH fluorescence slope in experiment [6] was -3.7e-05 (inactive). The slope in experiment [7] is 0.00723 (inactive). Moreover, the molecule was called inactive in experiment [8].
As for `c1ccc(OCc2nn3c(C4CCCCC4)nnc3s2)cc1`, the cell count in experiment [1] was 633. Besides, the inhibition in experiment [1] was -8.1% (inactive); in [2] it was -110% (inactive); in experiment [4], -6.06% (inactive); in [9], -1.22% (inactive). In experiment [2], this molecule registered a nuclei count of 167%. The z-score in experiment [3] (setting [10]) was -0.542; in experiment [3] (setting [11]), -0.363; in experiment [3] (setting [12]), 1.81. Moreover, the fluorescence slope in experiment [5] is -0.434 (inactive). Moreover, the NADPH fluorescence slope in experiment [6] was -0.000186 (inactive). Also, in experiment [7], the slope is 0.00482 (inactive). For the same molecule, the result in experiment [8] was inactive.
As to `CC(C)CC(NC(=O)OC(C)(C)C)C(=O)NCc1ccccc1` (centres undefined), the cell count in experiment [1] came out at 626. In addition, the inhibition in [1] is -12.9% (inactive); in [2], -28.9% (inactive); in [4] it was 5.57% (inactive); in [9], 1.86% (inactive). This molecule had a nuclei count in [2] of 156%. Besides, the z-score in [3] (setting [10]) is 1.56; in [3] (setting [11]), -1.58; in [3] (setting [12]), 0.0751. The fluorescence slope in experiment [5] was -0.475 (inactive). In [6], the NADPH fluorescence slope was -0.000315 (inactive). The slope in experiment [7] was 0.00412 (inactive). Also, the molecule was called inactive in [8].
On to `COc1cccc(N2CCN(C3CC(=O)N(c4cccc(Cl)c4)C3=O)CC2)c1` (centres undefined), for which the cell count in [1] was found to be 325. The inhibition was -2.2% (inactive) in [1], -62.9% (inactive) in experiment [2], 3.42% (inactive) in experiment [4] and -11.3% (inactive) in experiment [9]. Besides, the nuclei count in experiment [2] amounted to 80.7%. In addition, the z-score in [3] (setting [10]) was -0.898; in experiment [3] (setting [11]), 1.47; in experiment [3] (setting [12]) it was -0.427. The fluorescence slope in experiment [5] was -0.43 (inactive). Besides, in experiment [6], the NADPH fluorescence slope is -0.00011 (inactive). Moreover, the slope in experiment [7] is 0.00471 (inactive). For the same molecule, the call in experiment [8] was inactive.
Regarding `Cc1nc2sc3c(NCc4ccco4)ncnc3c2c2c1COC(C)(C)C2`, the cell count in experiment [1] came out at 595. Also, the inhibition in experiment [1] is -11% (inactive); in [2] it was -84.2% (inactive); in experiment [4], -2.69% (inactive); in [9], 45.7% (inactive). In [2], this molecule yielded a nuclei count of 181%. For the same molecule, the z-score in experiment [3] (setting [10]) was -1.22; in experiment [3] (setting [11]), -0.424; in [3] (setting [12]), 1.05. The fluorescence slope in experiment [5] was -0.373 (inactive). For the same molecule, the NADPH fluorescence slope in experiment [6] is -3e-05 (inactive). In [7], the slope was 0.00585 (inactive). The molecule was classed as inactive in [8].
Consider `CCCOc1ccc(/C(O)=C2/C(=O)C(=O)N(CCN3CCOCC3)C2c2ccccc2)cc1` (centres undefined), for which the cell count in [1] came to 365. For the same molecule, the inhibition in experiment [1] is -10.5% (inactive); in experiment [2] it was -132% (inactive); in experiment [4] it was -0.159% (inactive); in experiment [9], -3.19% (inactive). In addition, the nuclei count in [2] was found to be 144%. Besides, the z-score is -0.109 in experiment [3] (setting [10]), 0.153 in experiment [3] (setting [11]) and 0.743 in experiment [3] (setting [12]). Further, the fluorescence slope in [5] was -0.426 (inactive). The NADPH fluorescence slope in [6] was -6.6e-05 (inactive). In [7], the slope is 0.00576 (inactive). Besides, the call in experiment [8] was inactive.
`N#CCCn1cnc2c(=S)nc[nH]c21`: the cell count in [1] turned out to be 355. Also, the inhibition in experiment [1] is -12.9% (inactive); in experiment [2] it was -142% (inactive); in [4], 1.6e-07% (inactive); in experiment [9], -4.04% (inactive). Also, the nuclei count in [2] is 181%. For the same molecule, the results for the z-score in [3] (setting [10]), in experiment [3] (setting [11]) and in experiment [3] (setting [12]) were 0.101, 0.0894 and 1.37, respectively. In [5], the fluorescence slope was -0.438 (inactive). For the same molecule, the NADPH fluorescence slope in experiment [6] is -0.000132 (inactive). For the same molecule, the slope in [7] was 0.00509 (inactive). In addition, the molecule was classed as inactive in experiment [8].
Take `CCOc1nc(SCCOc2ccc(C)cc2)nc(N(C)C)n1`: the cell count in experiment [1] worked out at 346. The inhibition in experiment [1] is -10.2% (inactive); in [2], -115% (inactive); in experiment [4], 22.8% (inactive); in experiment [9], 30.3% (inactive). In addition, the nuclei count in [2] was 91.5%. Further, the z-score in [3] (setting [10]) was 2.72; in experiment [3] (setting [11]), -0.00429; in [3] (setting [12]), -0.85. Moreover, the fluorescence slope in [5] was -0.474 (inactive). Further, the NADPH fluorescence slope in experiment [6] is 3.1e-05 (inactive). In addition, the slope in experiment [7] was 0.0074 (inactive). Moreover, the result in [8] was inactive.
Turning to `N#CCCSCc1ccc(OCC(=O)O)cc1`, in [1], the cell count worked out at 547. For the same molecule, the inhibition in experiment [1] was -22.2% (inactive); in experiment [2], -141% (inactive); in experiment [4], 5.95% (inactive); in [9], 2.45% (inactive). The same molecule returned a nuclei count in experiment [2] of 138%. Besides, the z-score in [3] (setting [10]) is 0.922; in experiment [3] (setting [11]), -1.08; in [3] (setting [12]), 0.0284. The fluorescence slope in experiment [5] is -0.488 (inactive). The NADPH fluorescence slope in experiment [6] is -9.2e-05 (inactive). The slope in [7] is 0.00635 (inactive). The call in [8] was inactive.
As for `Cc1cc(C)c(-n2c(O)c(C=NCCN3CCOCC3)c(=O)[nH]c2=O)c(C)c1`, the cell count in [1] was found to be 594. The inhibition was 6.5% (inactive) in experiment [1], 19% (inactive) in experiment [2], 14% (inactive) in [4] and 0.886% (inactive) in experiment [9]. The molecule further yielded a nuclei count in experiment [2] of 152%. For the same molecule, the results for the z-score in experiment [3] (setting [10]), in [3] (setting [11]) and in experiment [3] (setting [12]) were 0.606, -1.55 and -1.1, respectively. The fluorescence slope in experiment [5] was -0.334 (inactive). The NADPH fluorescence slope in experiment [6] is -5e-07 (inactive). Moreover, in experiment [7], the slope was 0.00437 (inactive). Moreover, in experiment [8], the molecule was called inactive.
Take `Cc1ccc2c(c1)[C@@H]1CN(C)CC[C@@H]1N2S(=O)(=O)c1ccc(F)cc1`: in [1], the cell count amounted to 507. Also, the inhibition in experiment [1] is -8.3% (inactive); in experiment [2], -69% (inactive); in experiment [4] it was -8.27% (inactive); in experiment [9], 10.5% (inactive). The molecule also returned a nuclei count in [2] of 199%. Moreover, the z-score in experiment [3] (setting [10]) was -0.629; in [3] (setting [11]) it was -0.478; in experiment [3] (setting [12]) it was -0.18. Besides, in [5], the fluorescence slope is -0.324 (inactive). In addition, the NADPH fluorescence slope in experiment [6] was -2.1e-06 (inactive). Also, the slope in experiment [7] was 0.00411 (inactive). Moreover, the result in experiment [8] was inactive.
As to `CCCCNc1nc2c(c(=O)n(C)c(=O)n2C)n1Cc1cccc(OC)c1`, the cell count in [1] is 452. In addition, the inhibition is -7.7% (inactive) in experiment [1], -133% (inactive) in experiment [2], -5.62% (inactive) in experiment [4] and 1.32% (inactive) in experiment [9]. The molecule further showed a nuclei count in experiment [2] of 175%. The z-score is 0.299 in experiment [3] (setting [10]), -0.341 in [3] (setting [11]) and -1.15 in experiment [3] (setting [12]). Besides, the fluorescence slope in [5] was -0.378 (inactive). Also, in [6], the NADPH fluorescence slope is -1.6e-05 (inactive). In addition, the slope in experiment [7] is 0.00373 (inactive). In addition, the outcome in [8] is “active; weak signal in gallbladder and intestine”.
For `Cc1ccccc1-c1nn2c(-c3ccccc3)nnc2s1`, in [1], the cell count stood at 590. In addition, the inhibition in experiment [1] is -20% (inactive); in experiment [2], -150% (inactive); in [4] it was -2.47% (inactive); in experiment [9], 92.9% (active). Besides, the nuclei count in experiment [2] came to 149%. Besides, the z-score in experiment [3] (setting [10]) is 0.229; in experiment [3] (setting [11]), -1.66; in experiment [3] (setting [12]), 0.142. For the same molecule, the fluorescence slope in experiment [5] is -0.451 (inactive). The NADPH fluorescence slope in experiment [6] is -6e-05 (inactive). Moreover, the slope in [7] was 0.00655 (inactive). In addition, the result in experiment [8] was inactive.
